Data as given in ChEMBL document CHEMBL1629488, “Synthesis and biological evaluation of 2-(3',4',5'-trimethoxybenzoyl)-3-aryl/arylaminobenzo[b]thiophene derivatives as a novel class of antiproliferative agents” (Eur J Med Chem, 2010).
The source made the active and inactive calls. No cut-off for these calls is given here.

Experiments:
[1] = test system: HeLa; experiment: Induction of apoptosis in human HeLa cells assessed as ROS production after 24 to 48 hrs using H2-DCFDA staining by flow cytometry; assay type: functional, cell-based
Outline: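 ROS probe: after 24 or 48 h exposure, HeLa cells resuspended in HBSS with 0.1 μM H2DCFDA, incubated 30 min at 37 °C, spun and resuspended in HBSS; fluorescence recorded by flow cytometry, excitation 488 nm, emission 530 nm.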

[2] = test system: HeLa; experiment: Induction of apoptosis in human HeLa cells assessed as caspase-3-mediated cleavage of PARP after 24 hrs by Western blot analysis; assay type: functional, cell-based
Outline: (§1)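 Treated cells washed twice in ice-cold PBS, lysed 30 min on ice, lysate cleared at 15000×g, 4 °C, 10 min; protein by BCA. 20 μg per lane on SDS-PAGE (7.5–15%), PVDF transfer, overnight block at 4 °C; primary antibodies 2 h at room temperature, peroxidase secondaries 60 min, ECL detection; β-actin loading control.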

[3] = test system: HeLa; experiment: Upregulation of cdc25c protein expression in human HeLa cells at 0.6 to 2.5 uM after 24 to 48 hrs by Western blot analysis; assay type: functional, cell-based; outline: as §1
[4] = test system: HeLa; experiment: Induction of apoptosis in human HeLa cells assessed as early apoptotic cells at 1.25 uM after 24 hrs using FITC-conjugated annexin V and propidium iodide staining by flow cytometry assay (RVb = 1.5 %); assay type: functional
[5] = test system: HeLa; experiment: Induction of apoptosis in human HeLa cells assessed as increase of Bax protein expression up to 2.5 uM after 24 to 48 hrs by Western blot analysis; assay type: functional, cell-based; outline: as §1
[6] = test system: HeLa; experiment: Induction of apoptosis in human HeLa cells assessed as viable cells at 2.5 uM after 24 hrs using FITC-conjugated annexin V and propidium iodide staining by flow cytometry assay (RVb = 94.7 %); assay type: functional; details: read-out: Activity
[7] = test system: HeLa; experiment: Induction of apoptosis in human HeLa cells assessed as early apoptotic cells at 0.62 uM after 24 hrs using FITC-conjugated annexin V and propidium iodide staining by flow cytometry assay (RVb = 1.5 %); assay type: functional
[8] = test system: HeLa; experiment: Induction of apoptosis in human HeLa cells assessed as necrotic cells at 0.62 uM after 24 hrs using FITC-conjugated annexin V and propidium iodide staining by flow cytometry assay (RVb = 1.9 %); assay type: functional
[9] = test system: Jurkat; experiment: Cell cycle arrest in human Jurkat cells assessed as accumulation at S phase at 1.25 uM after 24 hrs using propidium iodide staining by flow cytometry relative to control; assay type: functional
Outline: (§2)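 Exponentially growing cells (5 × 10^5) exposed to graded compound levels, 0.312 to 5 μM, for 24 or 48 h; collected, fixed in ice-cold 70% ethanol, treated with lysis buffer containing RNase A and 0.1% Triton X-100, stained with propidium iodide; DNA content read by flow cytometry. Mean ± SEM of two independent experiments.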

[10] = test system: A549; experiment: Antiproliferative activity against human A549 cells after 72 hrs by MTT assay; assay type: functional, cell-based; details: A549, 72 h
Outline: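 A549 and HeLa cells grown in DMEM with 10% FBS and penicillin/streptomycin. Plated at 8 × 10^3 cells/well and held 18 h at 37 °C in 5% CO2. Medium replaced with compound in complete medium at varied concentrations for 72 h at 37 °C, then MTT read.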

[11] = test system: Jurkat; experiment: Cell cycle arrest in human Jurkat cells assessed as accumulation at G1 phase at 1.25 uM after 24 hrs using propidium iodide staining by flow cytometry relative to control; assay type: functional; outline: as §2
[12] = test system: HeLa; experiment: Induction of apoptosis in human HeLa cells assessed as caspase-3-mediated cleavage of PARP at 0.625 to 2.5 uM; assay type: functional, cell-based; details: TDE = time-dependent effect; outline: as §1

For `CCOc1ccc(Nc2c(C(=O)c3cc(OC)c(OC)c(OC)c3)sc3ccccc23)cc1`, the Activity [1] was “Active”, the Activity [2] was “Active” and the Activity [3] was “Active”. For the same compound, the Activity [4] was 6.8%, the Activity [5] was “inactive” and the viability at 2.5 µM [6] was 49.4%. It also gave an Activity [7] of 5.2%, an Activity [8] of 15.5% and an Activity [9] of 18%. For the same compound, the IC50 [10] was 1400 nM, the Activity [11] was 10% and the Activity [12] was “tde”.
